# Measurements from PMC8179325 (Cell reports, 2021).
# pIC50: −log10 of the molar value. “Also recorded” adds a separate entry of the source.
# Legend:
# mouse DRG neurons [1] = test: Rotenone-induced axonal degeneration; assay type: cell-based
# Procedure, shortened: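 Mouse DRG cultures at 6–7 DIV received 25 µM rotenone, either continuously or as 1- or 3-h pulses removed by gentle 3× rinsing. Test compound at 30 µM was given either as 2-h pretreatment or immediately after rotenone removal. Axonal fragmentation scored 48 h after rotenone onset; n = 4.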
# mouse DRG neurons [2] = test: Video time-lapse analysis of individual axonal blebs after rotenone pulse; assay type: cell-based
# Procedure, shortened: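 Mouse DRG cultures given a 3-h pulse of 25 µM rotenone, rinsed, ± 30 µM test compound, then imaged brightfield every 15 min at 20X for 48 h. A blinded observer identified blebs at 3 h, tracked them back to confirm origin from healthy axons, then forward until fragmentation, resolution or end. Data analysed by Kaplan-Meier, with percentages taken at 48 h.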
# mouse DRG somas = test: Neuronal cell death after rotenone pulse; assay type: cell-based; details: WT DRG, 25 µM rotenone, 48 h
# Procedure, shortened: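 Live mouse DRG cultures exposed to 25 µM rotenone for 48 h, then stained 20 min with 0.25 µM Cytotox Green (dead cells) and 1 µM Cytolight red. Imaged by IncuCyte at 20X, 9 fields/well; bright-field gave total cell counts and green fluorescence gave dead somas.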
# [3] = test system: axotomized mouse DRG neurons; test: Axon degeneration; assay type: cell-based; details: for axonal protection after axotomy: WT mouse DRG, 16 h post-axotomy
# Procedure, shortened: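 Mouse DRG from E13.5 C57BL/6J embryos, trypsin/EDTA-dissociated (37°C, 30 min), spotted at 5,000 cells/well on poly-D-lysine/laminin; assay at 6–7 DIV. Test compound diluted from 10 mM DMSO stock (final DMSO 0.3%), pretreated 2 h unless added after injury (e.g. 30 µM at set times). Axons cut manually with micro-surgical blade and scored for fragmentation 16 h post-axotomy.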
# [4] = test system: axotomized mouse dorsal root ganglia (DRG) axons; test: Axonal metabolites; assay type: cell-based; details: axonal lysates after axotomy, dose dependent
# Procedure, shortened: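 Mouse E13.5 DRG neurons spotted at 100,000 cells/well; test compound present at graded concentrations; all axons severed around the soma cluster at DIV6. After 4 h, cell bodies removed on ice; axons extracted in 50% MeOH with chloroform partition, then lyophilized. cADPR and NAD+ quantified by online SPE-LC-MS/MS with 2-chloroadenosine internal standard against synthetic standard curves. Reported as ng/100,000 cells; n = 3/condition.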
# [5] = test system: human iPSC-derived motor neurons; test: Axon fragmentation after axotomy in human motor neurons; assay type: cell-based
# Procedure, shortened: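 Human iPSC-derived motor neurons spotted at 10,000 cells/well on poly-D-lysine/laminin in Complete Maintenance Medium + 5 µM DAPT; assay at 14 DIV. Test compound diluted from 10 mM DMSO stock (final DMSO 0.3%), pretreated 2 h before injury. Axons cut manually with micro-surgical blade and examined for fragmentation 16 h post-axotomy.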
# mouse DRG neurons [6] = test: NfL release in response to rotenone; assay type: cell-based; details: 25 μM rotenone
# Procedure, shortened: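 Culture supernatants from mouse DRG neurons exposed to 25 µM rotenone, either continuously sampled over time or as 1- or 3-h pulses with collection at 48 h. Neurofilament light measured by NF-Light ELISA per the kit instructions.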
# mouse DRG axons = test: Mitochondrial membrane potential by TMRM fluorescence; assay type: cell-based
# Procedure, shortened: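 Mitochondrial membrane potential in mouse DRG axons read live as TMRM fluorescence; cells were then rinsed, fixed in 1% paraformaldehyde and immunostained for βIII-tubulin. Axotomy arm: 10 µM test compound. Rotenone arm: 3-h pulse of 25 µM rotenone, rinsed 3×, 30 µM test compound immediately afterward, imaged 48 h after rotenone onset; n = 4.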
# mouse DRG neurons [7] = test: Axonal cADPR after 3-h rotenone pulse; assay type: cell-based; details: 3 h 25 μM rotenone, rinse, then 4 h compound
# Procedure, shortened: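 Mouse DRG cultures given a 3-h pulse of 25 µM rotenone, rinsed, then test compound added. Axonal metabolites extracted on ice: cell bodies removed, 50% MeOH, chloroform partition, lyophilization. cADPR measured by SPE-LC-MS/MS with 2-chloroadenosine internal standard against synthetic standard curves; reported as ng/100,000 cells.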
# CD38 = molecular target: T1, CD38 (Homo sapiens, UniProt P28907); test: Biochemical selectivity panel
# T1 sequence (P28907 1-300): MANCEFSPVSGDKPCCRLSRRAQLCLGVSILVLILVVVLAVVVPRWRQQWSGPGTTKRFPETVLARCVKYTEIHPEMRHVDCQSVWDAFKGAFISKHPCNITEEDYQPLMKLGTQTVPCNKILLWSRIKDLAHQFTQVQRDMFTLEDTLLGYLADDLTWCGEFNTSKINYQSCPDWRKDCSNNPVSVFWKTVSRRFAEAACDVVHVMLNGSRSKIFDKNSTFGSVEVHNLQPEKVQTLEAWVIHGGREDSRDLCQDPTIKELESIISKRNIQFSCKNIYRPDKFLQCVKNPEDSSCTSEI
# [8] = molecular target: T2, constitutively active SAM-TIR protein of human SARM1 (Homo sapiens, UniProt Q6SZW1); test: SAM-TIR NADase assay; assay type: biochemical
# T2 sequence (Q6SZW1 409-700): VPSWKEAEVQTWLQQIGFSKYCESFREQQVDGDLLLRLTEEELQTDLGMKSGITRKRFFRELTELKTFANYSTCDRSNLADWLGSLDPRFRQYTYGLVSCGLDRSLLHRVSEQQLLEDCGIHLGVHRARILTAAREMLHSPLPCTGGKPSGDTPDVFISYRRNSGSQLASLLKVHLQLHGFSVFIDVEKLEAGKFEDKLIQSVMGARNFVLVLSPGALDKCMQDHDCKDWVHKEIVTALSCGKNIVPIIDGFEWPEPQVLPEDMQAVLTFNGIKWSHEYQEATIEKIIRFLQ
# [9] = 30 μM added after 3-h pulse of 25 μM rotenone
structure (smiles),measurement,setting,value
"C=C(C)[C@H]1Cc2c(ccc3c2O[C@@H]2COc4cc(OC)c(OC)cc4[C@@H]2C3=O)O1 [rotenone, reference compound]",axonal degeneration after rotenone pulse,"mouse DRG neurons [1]; 25 μM rotenone removed after 1 h, examined at 48 h",~ 70%
same,blebs transected after rotenone removal,"mouse DRG neurons [2]; 3-h pulse 25 μM rotenone, by 18 h",95%
same,blebs fragmented after rotenone removal,"mouse DRG neurons [2]; 3-h pulse 25 μM rotenone, by 48 h",100%
same,neuronal cell death (dead somas) caused by rotenone,mouse DRG somas,approximately 60%
"O=C(c1cc(Cc2n[nH]c(=O)c3ccccc23)ccc1F)N1CCN(C(=O)C2CC2)CC1 [olaparib, reference compound]",axonal protection after axotomy,[3],no protection of injured axons
"Ic1cccc2cnccc12 [DSRM-3716, 5-iodoisoquinoline]",preservation of NAD+ after axotomy,[4],substantial preservation of NAD^+
same,additional axonal protection in SARM1−/− neurons,"[3]; SARM1−/− DRG, 30 µM, axotomy",did not provide benefit beyond the robust protection observed with SARM1 genetic loss of function
same,axonal protection after axotomy,[3],protected axons
same,"axonal protection, inhibitor added after injury",[3]; added 5 h post-axotomy,robustly protected
same,protection from fragmentation after axotomy,[5],dose-dependent protection
same,protection from rotenone-induced axonal degeneration (pretreatment),"mouse DRG neurons [1]; 25 μM rotenone, 48 h, 30 μM compound",prevented axonal degeneration to the same extent as protection observed in SARM1^−/− neurons; also recorded: robust protection
same,"protection from fragmentation, compound added after rotenone pulse","mouse DRG neurons [1]; 3-h pulse 25 μM rotenone, 30 μM compound immediately after removal, 48 h",protected axons from fragmentation
same,NfL release into culture supernatant in response to rotenone,mouse DRG neurons [6],can be prevented
same,axonal blebs induced by rotenone that fragmented (transected),mouse DRG neurons [2]; [9],10%
same,axonal blebs induced by rotenone that remained,mouse DRG neurons [2]; [9],30%
same,TMRM fluorescence (mitochondrial viability) after axotomy,"mouse DRG axons; 10 μM, axotomy",preserved TMRM fluorescence; also recorded: maintained viable functional mitochondria
same,mitochondrial function by TMRM after rotenone pulse,"mouse DRG axons; 3-h pulse 25 μM rotenone, 30 μM compound after removal, 48 h",preserved mitochondrial function
same,axonal levels of cADPR after rotenone pulse,mouse DRG neurons [7],reduced axonal levels of cADPR
same,inhibitory activity against CD38,CD38,no inhibitory activity
"Oc1cccc2cnccc12 [compound 3, 5-hydroxyisoquinoline]",pIC50,[8],5.59
